# Measured values taken from ChEMBL document CHEMBL1909618, “Non-steroidal dissociated glucocorticoid agonists: indoles as A-ring mimetics and function-regulating pharmacophores” (Bioorg Med Chem Lett, 2011).
# pEC50, pIC50: −log10 of the molar value. The source made the active and inactive calls. The calls are words filed in the database; no cut-off is given here.
# Assays:
# [1] = target: T1, Glucocorticoid receptor (Homo sapiens) (UniProt P04150); experiment: Agonist activity at glucocorticoid receptor in HFF assessed as inhibition of IL1-induced IL-6 production after 18 to 24 hrs relative to Dexamethasone; format: functional
# T1 sequence (whole entry): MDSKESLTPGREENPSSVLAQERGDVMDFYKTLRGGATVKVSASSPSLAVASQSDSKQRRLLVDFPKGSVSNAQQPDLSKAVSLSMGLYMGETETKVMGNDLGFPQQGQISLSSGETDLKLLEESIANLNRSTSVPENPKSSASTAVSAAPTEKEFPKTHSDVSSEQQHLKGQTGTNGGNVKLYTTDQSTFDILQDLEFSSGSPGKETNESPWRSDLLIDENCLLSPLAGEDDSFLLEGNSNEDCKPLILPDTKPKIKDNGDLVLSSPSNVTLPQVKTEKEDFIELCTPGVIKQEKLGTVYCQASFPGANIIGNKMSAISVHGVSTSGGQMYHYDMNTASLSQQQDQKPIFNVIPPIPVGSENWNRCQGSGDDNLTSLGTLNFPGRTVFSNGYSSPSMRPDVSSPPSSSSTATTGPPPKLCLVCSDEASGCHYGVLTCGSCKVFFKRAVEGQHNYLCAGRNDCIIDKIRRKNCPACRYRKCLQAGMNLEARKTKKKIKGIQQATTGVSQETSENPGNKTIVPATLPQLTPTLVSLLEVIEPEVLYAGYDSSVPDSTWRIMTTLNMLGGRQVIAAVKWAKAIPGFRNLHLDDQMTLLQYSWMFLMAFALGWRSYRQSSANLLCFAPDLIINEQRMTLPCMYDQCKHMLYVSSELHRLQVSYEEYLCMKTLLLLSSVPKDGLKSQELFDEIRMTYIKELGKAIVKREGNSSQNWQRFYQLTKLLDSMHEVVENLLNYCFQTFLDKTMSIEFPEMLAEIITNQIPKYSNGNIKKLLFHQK
# Outline: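 Human foreskin fibroblasts stimulated with IL-1 (1 ng/mL) in the presence of test compound, incubated at 37 °C for 18–24 h. IL-6 in the culture medium was quantified by electrochemiluminescence, DELFIA or ELISA. IC50 and % maximal efficacy were reported.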
# Glucocorticoid receptor [2] = target: T2, Glucocorticoid receptor (Homo sapiens, UniProt P04150); experiment: Transactivation activity of glucocorticoid receptor in HFF assessed as induction of aromatase activity by measuring beta-estradiol activity after 18 to 24 hrs by ELISA; conditions: read-out: EC50
# T2 sequence (P04150 whole entry): T1 sequence (whole entry)
# [3] = target: T1, Glucocorticoid receptor (Homo sapiens); experiment: Transactivation activity of glucocorticoid receptor in HFF assessed as induction of aromatase activity by measuring beta-estradiol activity after 18 to 24 hrs by ELISA relative to Dexamethasone
# Glucocorticoid receptor [4] = target: T2, Glucocorticoid receptor; experiment: Agonist activity at glucocorticoid receptor in human HeLa cells transfected with luciferase gene linked to MMTV promoter assessed as luciferase transactivation activity; format: functional, cell-based
# [5] = target: T1, Glucocorticoid receptor (Homo sapiens); experiment: Agonist activity at glucocorticoid receptor in human HeLa cells transfected with luciferase gene linked to MMTV promoter assessed as luciferase transactivation activity relative to Dexamethasone; format: functional, cell-based
# Outline: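 HeLa cells stably carrying an MMTV-luciferase construct were exposed to compound for 6 h at 37 °C, 5% CO2. Cells were then lysed and luminescence read with a Steady-Glo reagent. EC50 and % maximal efficacy were reported.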
# Mus musculus [6] = experiment: Antiinflammatory activity in mouse plasma assessed as inhibition of LPS-induced TNFalpha production at 3 mg/kg, po administered 1 hr before LPS challenge measured after 1 hr; format: functional
# Outline: (§1)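 Mice received compound orally in Cremophor RH 1 h before LPS challenge. Plasma TNF-α was measured 1 h after challenge. n = 8 per group; doses were 3 and 10 mg/kg.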
# Mus musculus [7] = experiment: Antiinflammatory activity in mouse plasma assessed as inhibition of LPS-induced TNFalpha production at 10 mg/kg, po administered 1 hr before LPS challenge measured after 1 hr; format: functional; outline: as §1
# Mus musculus [8] = experiment: Antiinflammatory activity in po dosed mouse plasma assessed as inhibition of LPS-induced TNFalpha production administered 1 hr before LPS challenge measured after 1 hr; format: functional; outline: as §1
# Glucocorticoid receptor [9] = target: T2, Glucocorticoid receptor; experiment: Displacement of tetramethylrhodamine-labeled Dexamethasone from human recombinant glucocorticoid receptor expressed in baculovirus infected insect cells by fluorescence polarization assay
# Progesterone receptor = target: T3, Progesterone receptor (Homo sapiens, UniProt P06401); experiment: Displacement of tetramethylrhodamine-labeled RU-486 from human recombinant progesterone receptor expressed in baculovirus infected insect cells by fluorescence polarization assay
# T3 sequence (P06401 whole entry): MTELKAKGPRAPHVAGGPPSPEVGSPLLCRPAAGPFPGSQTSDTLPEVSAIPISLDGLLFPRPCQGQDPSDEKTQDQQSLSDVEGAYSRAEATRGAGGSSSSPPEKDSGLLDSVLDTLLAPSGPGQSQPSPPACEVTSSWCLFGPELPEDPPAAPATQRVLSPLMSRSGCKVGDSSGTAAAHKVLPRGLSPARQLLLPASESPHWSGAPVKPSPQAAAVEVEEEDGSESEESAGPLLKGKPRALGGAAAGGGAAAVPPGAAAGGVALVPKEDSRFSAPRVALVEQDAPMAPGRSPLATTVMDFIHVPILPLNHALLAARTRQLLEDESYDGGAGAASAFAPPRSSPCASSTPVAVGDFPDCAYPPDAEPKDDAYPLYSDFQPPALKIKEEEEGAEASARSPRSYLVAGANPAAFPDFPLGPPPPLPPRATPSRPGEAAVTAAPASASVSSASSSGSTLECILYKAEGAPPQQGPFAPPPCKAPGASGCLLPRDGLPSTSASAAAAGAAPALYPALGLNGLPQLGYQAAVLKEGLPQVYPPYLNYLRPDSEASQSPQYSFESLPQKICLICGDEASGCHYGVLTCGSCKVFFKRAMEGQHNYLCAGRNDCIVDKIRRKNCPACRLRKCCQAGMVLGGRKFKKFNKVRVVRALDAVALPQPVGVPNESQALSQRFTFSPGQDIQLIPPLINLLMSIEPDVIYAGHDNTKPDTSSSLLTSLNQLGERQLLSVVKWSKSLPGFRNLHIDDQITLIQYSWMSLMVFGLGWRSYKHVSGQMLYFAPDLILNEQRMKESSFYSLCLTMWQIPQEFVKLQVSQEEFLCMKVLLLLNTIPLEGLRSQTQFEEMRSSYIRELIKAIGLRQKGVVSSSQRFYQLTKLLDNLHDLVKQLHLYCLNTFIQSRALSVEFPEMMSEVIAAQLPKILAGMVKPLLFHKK
# Outline: (§2)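 Fluorescence polarization competition assays with recombinant human receptors in lysates of baculovirus-infected insect cells. Reactions contained 1% DMSO and ran 1 h at room temperature.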
# [10] = target: T4, Mineralocorticoid receptor (Homo sapiens, UniProt P08235); experiment: Displacement of tetramethylrhodamine-labeled Dexamethasone from human recombinant mineralocorticoid receptor expressed in baculovirus infected insect cells by fluorescence polarization assay; outline: as §2
# T4 sequence (P08235 whole entry): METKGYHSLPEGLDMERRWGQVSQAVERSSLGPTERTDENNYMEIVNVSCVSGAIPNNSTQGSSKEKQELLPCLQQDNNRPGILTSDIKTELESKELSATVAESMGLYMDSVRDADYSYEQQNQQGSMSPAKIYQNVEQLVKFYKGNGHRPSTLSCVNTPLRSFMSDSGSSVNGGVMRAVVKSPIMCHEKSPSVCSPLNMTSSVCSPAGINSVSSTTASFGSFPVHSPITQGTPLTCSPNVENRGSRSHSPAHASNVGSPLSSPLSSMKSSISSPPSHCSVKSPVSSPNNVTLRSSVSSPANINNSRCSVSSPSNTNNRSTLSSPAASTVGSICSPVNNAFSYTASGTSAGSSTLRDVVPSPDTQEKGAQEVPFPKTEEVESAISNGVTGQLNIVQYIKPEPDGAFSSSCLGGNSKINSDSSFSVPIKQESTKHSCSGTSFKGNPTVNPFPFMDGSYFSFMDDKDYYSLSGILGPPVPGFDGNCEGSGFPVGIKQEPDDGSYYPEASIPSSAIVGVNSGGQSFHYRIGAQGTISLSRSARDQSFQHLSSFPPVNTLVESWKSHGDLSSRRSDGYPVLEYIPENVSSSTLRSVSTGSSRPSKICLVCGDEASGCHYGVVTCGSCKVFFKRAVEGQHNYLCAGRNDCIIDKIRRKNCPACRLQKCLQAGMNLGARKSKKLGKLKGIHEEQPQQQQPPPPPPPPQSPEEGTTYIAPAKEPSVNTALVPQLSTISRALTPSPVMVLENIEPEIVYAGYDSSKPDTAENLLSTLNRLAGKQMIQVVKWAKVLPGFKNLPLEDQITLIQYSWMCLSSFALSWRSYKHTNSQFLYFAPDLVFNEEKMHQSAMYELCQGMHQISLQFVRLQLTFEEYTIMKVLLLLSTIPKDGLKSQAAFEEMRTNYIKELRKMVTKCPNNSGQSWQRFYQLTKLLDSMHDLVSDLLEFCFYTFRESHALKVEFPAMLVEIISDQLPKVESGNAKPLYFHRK
# Glucocorticoid receptor [11] = target: T2, Glucocorticoid receptor; experiment: Agonist activity at glucocorticoid receptor in HFF assessed as inhibition of IL1-induced IL-6 production after 18 to 24 hrs; format: functional
# [12] = target: T5, Androgen receptor (Homo sapiens) (UniProt P10275); experiment: Displacement of [3H]-testosterone from human recombinant androgen receptor expressed in baculovirus infected insect cells at 1100 nM
# T5 sequence (whole entry): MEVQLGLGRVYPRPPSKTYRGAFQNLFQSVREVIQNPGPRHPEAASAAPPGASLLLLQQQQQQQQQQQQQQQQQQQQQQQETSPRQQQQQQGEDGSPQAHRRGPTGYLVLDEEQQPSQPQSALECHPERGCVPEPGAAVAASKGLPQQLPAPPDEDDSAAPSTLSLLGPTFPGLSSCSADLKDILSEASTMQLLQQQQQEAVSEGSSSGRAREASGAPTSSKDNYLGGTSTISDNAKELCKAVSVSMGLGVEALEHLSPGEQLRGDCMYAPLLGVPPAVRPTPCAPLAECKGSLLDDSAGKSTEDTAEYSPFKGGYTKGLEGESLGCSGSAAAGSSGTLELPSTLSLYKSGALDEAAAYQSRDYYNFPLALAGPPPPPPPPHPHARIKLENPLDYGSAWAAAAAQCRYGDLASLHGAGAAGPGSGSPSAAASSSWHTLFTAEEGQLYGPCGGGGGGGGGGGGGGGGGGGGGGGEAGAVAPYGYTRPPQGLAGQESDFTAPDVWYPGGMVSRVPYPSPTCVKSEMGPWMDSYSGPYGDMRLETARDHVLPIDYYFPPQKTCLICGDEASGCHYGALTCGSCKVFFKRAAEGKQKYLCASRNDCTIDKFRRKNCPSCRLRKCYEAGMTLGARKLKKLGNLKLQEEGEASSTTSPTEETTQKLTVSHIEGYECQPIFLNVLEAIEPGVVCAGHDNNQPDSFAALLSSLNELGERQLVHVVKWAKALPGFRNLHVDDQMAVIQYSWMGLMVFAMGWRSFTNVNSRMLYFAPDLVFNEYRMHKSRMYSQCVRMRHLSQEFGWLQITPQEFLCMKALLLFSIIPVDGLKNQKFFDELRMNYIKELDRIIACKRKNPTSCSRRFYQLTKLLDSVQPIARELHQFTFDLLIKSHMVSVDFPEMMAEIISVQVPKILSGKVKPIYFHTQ
# Outline: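 Competition of test compound at a single concentration against 10 nM ³H-testosterone for binding to recombinant human AR in lysates of baculovirus-infected cells. Dihydrotestosterone at 2 µM served as the positive control. Results are expressed as % of control.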
Compound,Efficacy [1],pEC50 (Glucocorticoid receptor [2]),Efficacy [3],pEC50 (Glucocorticoid receptor [4]),Efficacy [5],inhibition in vivo at 3 mg/kg (Mus musculus [6]),inhibition in vivo at 10 mg/kg (Mus musculus [7]),ED50 (Mus musculus [8]),pIC50 (Glucocorticoid receptor [9]),pIC50 (Progesterone receptor),pIC50 [10],pIC50 (Glucocorticoid receptor [11]),Activity [12],inhibition (Mus musculus [6])
CC(C)(CC(O)(Cc1cc2ccc(C#N)cc2[nH]1)C(F)(F)F)c1cc(S(C)(=O)=O)cc2c1OCC2 (racemic),89%,6.90,98%,< 5.70,10%,66%,66%,< 10 mg/kg,8.30,< 5.70,6.37,7.41,–,–
COc1ccc(F)cc1C(C)(C)CC(O)(Cc1cc2ccccc2[nH]1)C(F)(F)F (racemic),–,7.64,93%,–,–,–,–,–,7.66,6.54,–,8.15,inactive,–
CC(C)(C[C@@](O)(Cc1cc2ccccc2[nH]1)C(F)(F)F)c1cc(Br)cc2c1OCC2,–,–,–,–,–,–,61%,< 10 mg/kg,–,–,–,–,–,–
CC(C)(CC(O)(Cc1cc2cc(C#N)ccc2[nH]1)C(F)(F)F)c1cc(S(C)(=O)=O)cc2c1OCC2 (racemic),85%,7.10,63%,< 5.70,4%,–,77%,< 10 mg/kg,8.30,< 5.70,5.84,7.31,–,inactive
